Our source for the MIC and Activity values is ChEMBL document CHEMBL1153861, “Synthesis, optimization and structure-activity relationships of 3,5-disubstituted isoxazolines as new anti-tuberculosis agents” (2009).

Molecules are shown by their SMILES. Values after ≈ are worked out from the molar mass of the structure shown. Active and inactive are the calls of the source. Bounds are passed on as bounds.

Assay [1] relates to Mycobacterium tuberculosis. Nature of the assay: Antitubercular activity against Mycobacterium tuberculosis H37Rv. The format is functional. The gist of the method:
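Broth microdilution against M. tuberculosis H37Rv; MIC read by visual inspection of growth.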

In another assay the test system is Staphylococcus aureus. Nature of the assay: Antimicrobial activity against Staphylococcus aureus. The format is functional, organism-based.
The next assay concerns Streptococcus pneumoniae. Nature of the assay: Antimicrobial activity against Streptococcus pneumoniae. In kind it is functional, organism-based.
Another assay concerns Escherichia coli. Put plainly: Antimicrobial activity against Escherichia coli. In kind it is functional, organism-based.

The MIC is the smallest concentration in the dilution series that meets the test's criterion for growth inhibition. A higher MIC goes with a need for much substance.

`Cc1nnc(C2=NOC(c3ccc(N4CCN(Cc5ccccc5)CC4)cc3)C2)o1` (stereo unspecified) returned an MIC in assay [1] of 200 µg/mL (≈ 496 µM). Further, the result with Staphylococcus aureus, with Streptococcus pneumoniae and in the assay with Escherichia coli was inactive.
In assay [1], `CCOC(=O)C1=NOC(c2ccc(N3CCN(C(=O)Nc4ccccc4)CC3)cc2)C1` (stereo unspecified) had an MIC of 6.25 µg/mL (≈ 14.8 µM). The outcome in the assay on Staphylococcus aureus, with Streptococcus pneumoniae and in the assay on Escherichia coli was inactive.
Take `CCOC(=O)C1=NOC(c2ccc(N3CCN(C(=O)NC(C)C)CC3)cc2)C1` (stereo unspecified): it took 12.5 µg/mL (≈ 32.2 µM) to inhibit growth in assay [1] (MIC). In addition, the outcome with Staphylococcus aureus, in the assay with Streptococcus pneumoniae and in the assay with Escherichia coli was inactive.
As for `OCC1=NOC(c2ccc(N3CCN(Cc4ccccc4)CC3)cc2)C1` (stereo unspecified), in assay [1], the MIC was found to be 200 µg/mL (≈ 569 µM). The outcome with Staphylococcus aureus, in the assay with Streptococcus pneumoniae and in the assay with Escherichia coli was inactive.
For the molecule `CCOC(=O)C1=NOC(c2ccc(-c3ccco3)cc2)C1` (stereo unspecified), in assay [1], the lowest concentration to inhibit growth (MIC) was 3.25 µg/mL (≈ 11.4 µM). In addition, the result in the assay with Staphylococcus aureus, in the assay with Streptococcus pneumoniae and with Escherichia coli was inactive.
As for `O=C(O)C1=NOC(c2ccc(N3CCN(Cc4ccccc4)CC3)cc2)C1` (stereo unspecified) [listing 1 of 2 here], the result in the assay with Staphylococcus aureus, in the assay on Streptococcus pneumoniae and in the assay with Escherichia coli was inactive.
In turn, `CCCCOC(=O)N1CCN(c2ccc(C3CC(C(=O)O)=NO3)cc2)CC1` (stereo unspecified) showed an MIC in assay [1] above 200 µg/mL. Further, the result in the assay on Staphylococcus aureus, with Streptococcus pneumoniae and with Escherichia coli was inactive.
`CC(C)COC(=O)N1CCN(c2ccc(C3CC(C(=O)O)=NO3)cc2)CC1` (stereo unspecified): the MIC in assay [1] was above 200 µg/mL. Also, the result with Staphylococcus aureus, in the assay with Streptococcus pneumoniae and with Escherichia coli was inactive.
Turning to `CCOC(=O)C1=NOC(c2ccc(N3CCN(C(=O)OCC(C)C)CC3)cc2)C1` (stereo unspecified), in assay [1], 0.8 µg/mL (≈ 1.98 µM) was the least that counted as inhibitory (MIC). Besides, the result in the assay on Staphylococcus aureus, with Streptococcus pneumoniae and in the assay with Escherichia coli was inactive.
Consider `CCOC(=O)C1=NOC(c2ccc(N3CCN(Cc4ccc([N+](=O)[O-])cc4)CC3)cc2)C1` (stereo unspecified), for which the MIC in assay [1] was found to be 0.8 µg/mL (≈ 1.82 µM). The outcome in the assay on Staphylococcus aureus, in the assay with Streptococcus pneumoniae and in the assay with Escherichia coli was inactive.
Turning to `CCOC(=O)C1=NOC(c2ccc(N3CCN(C(=O)OC(C)(C)C)CC3)cc2)C1` (stereo unspecified), in assay [1], inhibition of growth (MIC) required 0.8 µg/mL (≈ 1.98 µM). For the same molecule, the result with Staphylococcus aureus, with Streptococcus pneumoniae and in the assay with Escherichia coli was inactive.
`CCOC(=O)C1=NOC(c2ccc(N3CCNCC3)cc2)C1` (stereo unspecified) registered an MIC in assay [1] of 50 µg/mL (≈ 165 µM). Further, the outcome in the assay on Staphylococcus aureus, with Streptococcus pneumoniae and in the assay on Escherichia coli was inactive.
In assay [1], `CCOC(=O)C1=NOC(c2ccc(-c3ccc(C=O)cc3)cc2)C1` (stereo unspecified) showed an MIC of 6.25 µg/mL (≈ 19.3 µM). Also, the outcome with Staphylococcus aureus, with Streptococcus pneumoniae and in the assay on Escherichia coli was inactive.
In turn, `O=C([O-])C1=NOC(c2ccc(N3CCN(Cc4ccccc4)CC3)cc2)C1.[Li+]` (stereo unspecified) yielded an MIC in assay [1] of 100 µg/mL.
As for `CCOC(=O)C1=NOC(c2ccc(N3CCC(Oc4ccc(OC(F)(F)F)cc4)CC3)cc2)C1` (stereo unspecified), the lowest concentration to inhibit growth in assay [1] (MIC) was 25 µg/mL (≈ 52.3 µM). Moreover, the result with Staphylococcus aureus, in the assay on Streptococcus pneumoniae and in the assay with Escherichia coli was inactive.
For the molecule `CCOC(=O)C1=NOC(c2ccc(N3CCN(Cc4ccccc4)CC3)cc2)C1` (stereo unspecified), in assay [1], 1.56 µg/mL (≈ 3.96 µM) was the least that counted as inhibitory (MIC). For the same molecule, the outcome with Staphylococcus aureus, with Streptococcus pneumoniae and in the assay with Escherichia coli was inactive.
`O=C(O)C1=NOC(c2ccc(N3CCN(Cc4ccccc4)CC3)cc2)C1` (stereo unspecified) [listing 2 of 2 here]: the MIC in assay [1] is above 200 µg/mL.
